Measured values from ChEMBL document CHEMBL1938279, “Synthesis and evaluation of macrocyclic diarylether heptanoid natural products and their analogs” (Bioorg Med Chem Lett, 2012).
pIC50: −log10 of the molar value. Blank lines part the entries; values can stand above or below the molecule they belong to. The source made the active and inactive calls. No cut-off for these calls is given here.

What was measured:
[1] = Inhibition of NF-kappaB activation in human TNFalpha-stimulated A549 cells preincubated for 2 hrs before TNFalpha challenge measured after 7 hrs post stimulation by luciferase reporter gene assay; type: cell-based
Method in brief: (§1)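 Stable κB-luciferase-expressing A549 cells; NF-κB transcription activity read as luciferase signal; single concentration of 20 μM and dose-response experiments.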

Hs 766 [2] = assay: Potentiation of gemcitabine-induced cytotoxicity against human Hs766T cells assessed as cell growth inhibition at 20 uM after 5 days by alamar blue assay; type: functional, cell-based
Method in brief: (§2)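 Hs 766T and PANC-1 pancreatic tumour cells given test agent alone or combined with gemcitabine; growth inhibition measured; data representative of three independent experiments, mean ± SD.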

PANC-1 [3] = assay: Potentiation of gemcitabine-induced cytotoxicity against human PANC1 cells assessed as cell growth inhibition at 20 uM after 5 days by alamar blue assay; type: functional, cell-based; method in brief: as §2
Hs 766 [4] = assay: Growth inhibition of human Hs766T cells at 20 uM after 5 days by alamar blue assay; type: functional, cell-based; method in brief: as §2
PANC-1 [5] = assay: Growth inhibition of human PANC1 cells at 20 uM after 5 days by alamar blue assay; type: functional, cell-based; method in brief: as §2
HEK293 [6] = assay: Inhibition of TNFalpha-stimulated IkappaBalpha protein expression in HEK293 cells at 50 uM after 60 mins by Western blot analysis; type: functional, cell-based; settings: Homo sapiens
Method in brief: (§3)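 HEK 293 cells stimulated with TNF-α with or without test agent; IκBα protein levels assessed by Western blotting at set times after stimulation.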

PANC-1 [7] = assay: Potentiation of gemcitabine-induced induction of apoptosis in human PANC1 cells assessed as activation of caspase 3/7 after 48 hrs by caspase-Glo 3 assay; type: functional, cell-based
Method in brief: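 PANC-1 cells treated with test agent alone or combined with gemcitabine; caspase 3/7 activity read after 48 hr as apoptosis marker; representative of two independent experiments, mean ± SD.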

A549 = assay: Inhibition of NF-kappaB activation in human TNFalpha-stimulated A549 cells at 20 uM preincubated for 2 hrs before TNFalpha challenge measured after 7 hrs post stimulation by luciferase reporter gene assay; type: cell-based; method in brief: as §1
HEK293 [8] = assay: Inhibition of TNFalpha-stimulated IkappaBalpha protein expression in HEK293 cells at 50 uM after 30 mins by Western blot analysis; type: functional, cell-based; settings: Homo sapiens; method in brief: as §3
HEK293 [9] = assay: Inhibition of TNFalpha-stimulated IkappaBalpha protein expression in HEK293 cells at 50 uM after 120 mins by Western blot analysis; type: functional, cell-based; settings: Homo sapiens; method in brief: as §3

pIC50 [1]: 4.44
Structure (SMILES): COc1cc2ccc1Oc1cc(ccc1OC)CCC(O)CCCC2 (centres undefined) [PLATYCARYNOL]

pIC50 [1]: 5.33
Structure (SMILES): C=C1C(=O)O[C@@H]2C3O[C@]3(C)CC/C=C(\C)CC[C@@H]12 (some centres undefined)

pIC50 [1]: 4.19
Structure (SMILES): COc1ccc2c(c1OC)C(=O)O[C@@H]2[C@H]1c2c(cc3c(c2OC)OCO3)CCN1C [NOSCAPINE]

pIC50 [1]: 4.69
Structure (SMILES): COc1cc(/C=C/C(=O)CC(=O)/C=C/c2ccc(O)c(OC)c2)ccc1O [CURCUMIN]

pIC50 [1]: 4.84
Structure (SMILES): COc1ccc2cc1Oc1cc(ccc1OC)CCC(=O)CCCC2
growth inhibition (GI) (Hs 766 [2]): Active
growth inhibition (GI) (PANC-1 [3]): Active
growth inhibition (GI) (Hs 766 [4]): inactive
growth inhibition (GI) (PANC-1 [5]): inactive
inhibition (HEK293 [6]): Active
Activity (PANC-1 [7]): Active
inhibition (A549): Active
inhibition (HEK293 [8]): Active
inhibition (HEK293 [9]): Active
